Experimental data taken from ChEMBL document CHEMBL3232844, “Synthesis and structure activity relationships of schweinfurthin indoles” (2014).

Experiments:
Format in all cases: functional
CCRF-CEM = test: Cytotoxicity against human CCRF-CEM cells
HL-60(TB) = test: Cytotoxicity against human HL-60(TB) cells
Outline: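 Tested within the NCI 60-cell-line screen, with GI50 as the read-out. Values are the average of two independent experiments. The lowest concentration tested was 10 nM.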

K562 = test: Cytotoxicity against human K562 cells
Outline: (§1)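 Tested in a 60-cell-line human tumor panel screen; the read-out is growth inhibition, reported as GI50 for each cell line.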

SR = test: Cytotoxicity against human SR cells
Outline: (§2)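 Cell line run as part of the 60-cell-line screening panel; growth inhibition was reported as a GI50 for each line.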

A549 = test: Cytotoxicity against human A549 cells; outline: as §1
HOP-62 = test: Cytotoxicity against human HOP62 cells; outline: as §1
NCI-H226 = test: Cytotoxicity against human NCI-H226 cells; outline: as §1
NCI-H23 = test: Cytotoxicity against human NCI-H23 cells; outline: as §1
COLO 205 = test: Cytotoxicity against human COLO205 cells; outline: as §1
HCC 2998 = test: Cytotoxicity against human HCC2998 cells; outline: as §1
HCT-116 = test: Cytotoxicity against human HCT116 cells; outline: as §1
[1] = Cytotoxicity against human HCT15 cells; outline: as §1
HT-29 = test: Cytotoxicity against human HT-29 cells; outline: as §1
KM12 = test: Cytotoxicity against human KM12 cells; outline: as §1
SF-268 = test: Cytotoxicity against human SF268 cells; outline: as §1
SF-295 = test: Cytotoxicity against human SF295 cells; outline: as §1
SF-539 = test: Cytotoxicity against human SF539 cells; outline: as §1
SNB-19 = test: Cytotoxicity against human SNB19 cells; outline: as §1
SNB-75 = test: Cytotoxicity against human SNB75 cells; outline: as §2
LOX IMVI = test: Cytotoxicity against human LOXIMVI cells; outline: as §1
M14 = test: Cytotoxicity against human M14 cells; outline: as §1
MDA-MB-435 = test: Cytotoxicity against human MDA-MB-435 cells; outline: as §1
NCI-H322M = test: Cytotoxicity against human NCI-H322M cells; outline: as §1
SK-MEL-2 = test: Cytotoxicity against human SK-MEL-2 cells; outline: as §1
[2] = Cytotoxicity against human UACC257 cells; outline: as §2
[3] = Cytotoxicity against human UACC62 cells; outline: as §2
IGROV-1 = test: Cytotoxicity against human IGROV1 cells; outline: as §1
[4] = Cytotoxicity against human OVCAR4 cells; outline: as §1
[5] = Cytotoxicity against human OVCAR8 cells; outline: as §1
[6] = Cytotoxicity against human NCI-ADR-RES cells; outline: as §1
SK-OV-3 = test: Cytotoxicity against human SKOV3 cells; outline: as §1
786-0 = test: Cytotoxicity against human 786-0 cells; outline: as §1
A498 = test: Cytotoxicity against human A498 cells; outline: as §1
ACHN = test: Cytotoxicity against human ACHN cells; outline: as §1
CAKI-1 = test: Cytotoxicity against human Caki1 cells; outline: as §1
RXF 393 = test: Cytotoxicity against human RXF393 cells; outline: as §1
SN12C = test: Cytotoxicity against human SN12C cells; outline: as §1
TK-10 = test: Cytotoxicity against human TK10 cells; outline: as §2
[7] = Cytotoxicity against human UO31 cells; outline: as §2
DU-145 = test: Cytotoxicity against human DU145 cells; outline: as §1
MDA-MB-231 = test: Cytotoxicity against human MDA-MB-231 cells; outline: as §1
BT-549 = test: Cytotoxicity against human BT549 cells; outline: as §1
MDA-MB-468 = test: Cytotoxicity against human MDA-MB-468 cells; outline: as §1
[8] = read-out: pLC50 (the source's name) (converted)

Work on COc1cc(/C=C/c2cc(OC)c3c(C/C=C(\C)CCC=C(C)C)c[nH]c3c2)cc2c1O[C@]1(C)CC[C@@H](O)C(C)(C)[C@H]1C2 yielded a GI50 (CCRF-CEM) of 0.295 µM, a CC50 (CCRF-CEM; [8]) greater than 100 µM and a GI50 (HL-60(TB)) of 0.363 µM. The CC50 (HL-60(TB); [8]) was greater than 100 µM, the TGI (HL-60(TB); read-out: pTGI (converted)) was 10.5 µM and the GI50 (K562) was 0.427 µM. For the same compound, the CC50 (K562; [8]) was greater than 100 µM, the TGI (K562; read-out: pTGI (converted)) was 3.89 µM and the GI50 (SR) was 0.245 µM. It also gave a CC50 (SR; [8]) greater than 100 µM, a TGI (SR; read-out: pTGI (converted)) of 1.48 µM and a GI50 (A549) of 1.66 µM. It also gave a CC50 (A549; [8]) greater than 100 µM, a TGI (A549; read-out: pTGI (converted)) of 36.3 µM and a GI50 (HOP-62) of 1.07 µM. For the same compound, the CC50 (HOP-62; [8]) was 22.4 µM, the TGI (HOP-62; read-out: pTGI (converted)) was 4.79 µM and the GI50 (NCI-H226) was 8.32 µM. For the same compound, the CC50 (NCI-H226; [8]) was 61.7 µM, the TGI (NCI-H226; read-out: pTGI (converted)) was 24.5 µM and the GI50 (NCI-H23) was 2.34 µM. It also gave a CC50 (NCI-H23; [8]) of 66.1 µM, a TGI (NCI-H23; read-out: pTGI (converted)) of 16.6 µM and a GI50 (COLO 205) of 1.02 µM. It also gave a CC50 (COLO 205; [8]) of 6.03 µM, a TGI (COLO 205; read-out: pTGI (converted)) of 2.45 µM and a GI50 (HCC 2998) of 11.5 µM. It also gave a CC50 (HCC 2998; [8]) of 57.5 µM, a TGI (HCC 2998; read-out: pTGI (converted)) of 25.7 µM and a GI50 (HCT-116) of 0.933 µM. The CC50 (HCT-116; [8]) was 43.7 µM, the TGI (HCT-116; read-out: pTGI (converted)) was 12.9 µM and the GI50 ([1]; HCT-15) was 1.82 µM. The CC50 ([1]; HCT-15, read-out: pLC50 (the source's name) (converted)) was 66.1 µM, the TGI ([1]; HCT-15, read-out: pTGI (converted)) was 11.5 µM and the GI50 (HT-29) was 0.447 µM. It also gave a CC50 (HT-29; [8]) greater than 100 µM, a TGI (HT-29; read-out: pTGI (converted)) of 2.75 µM and a GI50 (KM12) of 0.562 µM. It also gave a CC50 (KM12; [8]) of 5.13 µM, a TGI (KM12; read-out: pTGI (converted)) of 1.95 µM and a GI50 (SF-268) of 1.41 µM. The CC50 (SF-268; [8]) was 52.5 µM, the TGI (SF-268; read-out: pTGI (converted)) was 15.8 µM and the GI50 (SF-295; read-out: GI50) was 0.2 µM. The GI50 (SF-295; read-out: pGI50 (converted)) was 0.204 µM, the TGI (SF-295; read-out: pTGI (converted)) was 0.575 µM and the GI50 (SF-539) was 0.148 µM. It also gave a CC50 (SF-539; [8]) of 5.37 µM, a TGI (SF-539; read-out: pTGI (converted)) of 0.871 µM and a GI50 (SNB-19) of 1.7 µM. It also gave a CC50 (SNB-19; [8]) of 58.9 µM, a TGI (SNB-19; read-out: pTGI (converted)) of 13.5 µM and a GI50 (SNB-75) of 0.145 µM. For the same compound, the CC50 (SNB-75; [8]) was 40.7 µM, the TGI (SNB-75; read-out: pTGI (converted)) was 0.692 µM and the GI50 (LOX IMVI) was 1 µM. For the same compound, the CC50 (LOX IMVI; [8]) was 7.59 µM, the TGI (LOX IMVI; read-out: pTGI (converted)) was 2.75 µM and the GI50 (M14) was 1.17 µM. The CC50 (M14; [8]) was 8.51 µM, the TGI (M14; read-out: pTGI (converted)) was 3.16 µM and the GI50 (MDA-MB-435) was 1.62 µM. For the same compound, the CC50 (MDA-MB-435; [8]) was greater than 100 µM, the TGI (MDA-MB-435; read-out: pTGI (converted)) was 17.4 µM and the GI50 (NCI-H322M) was 19.1 µM. The CC50 (NCI-H322M; [8]) was greater than 100 µM, the TGI (NCI-H322M; read-out: pTGI (converted)) was greater than 100 µM and the GI50 (SK-MEL-2) was 1 µM. The CC50 (SK-MEL-2; [8]) was 63.1 µM, the TGI (SK-MEL-2; read-out: pTGI (converted)) was 9.77 µM and the GI50 ([2]; UACC-257) was 5.75 µM. The CC50 ([2]; UACC-257, read-out: pLC50 (the source's name) (converted)) was 81.3 µM, the TGI ([2]; UACC-257, read-out: pTGI (converted)) was 25.7 µM and the GI50 ([3]; UACC-62) was 0.309 µM. It also gave a CC50 ([3]; UACC-62, read-out: pLC50 (the source's name) (converted)) of 7.76 µM, a TGI ([3]; UACC-62, read-out: pTGI (converted)) of 1.48 µM and a GI50 (IGROV-1) of 3.8 µM. For the same compound, the CC50 (IGROV-1; [8]) was 91.2 µM, the TGI (IGROV-1; read-out: pTGI (converted)) was 24 µM and the GI50 ([4]; OVCAR-4) was 2.57 µM. For the same compound, the CC50 ([4]; OVCAR-4, read-out: pLC50 (the source's name) (converted)) was greater than 100 µM, the TGI ([4]; OVCAR-4, read-out: pTGI (converted)) was 70.8 µM and the GI50 ([5]; OVCAR-8) was 12.6 µM. The CC50 ([5]; OVCAR-8, read-out: pLC50 (the source's name) (converted)) was greater than 100 µM, the TGI ([5]; OVCAR-8, read-out: pTGI (converted)) was 36.3 µM and the GI50 [6] was 14.8 µM. For the same compound, the CC50 [6, 8] was greater than 100 µM, the TGI ([6]; read-out: pTGI (converted)) was greater than 100 µM and the GI50 (SK-OV-3) was 1.23 µM. The LC50 (SK-OV-3) was greater than 100 µM, the TGI (SK-OV-3; read-out: pTGI (converted)) was 13.8 µM and the GI50 (786-0) was 0.195 µM. For the same compound, the LC50 (concentration killing 50% of cells) (786-0) was 56.2 µM, the TGI (786-0; read-out: pTGI (converted)) was 1.86 µM and the GI50 (A498) was 1.02 µM. It also gave a CC50 (A498; [8]) of 16.6 µM, a TGI (A498; read-out: pTGI (converted)) of 3.72 µM and a GI50 (ACHN) of 0.661 µM. The LC50 (concentration killing 50% of cells) (ACHN) was 85.1 µM, the TGI (ACHN; read-out: pTGI (converted)) was 16.2 µM and the GI50 (CAKI-1) was 0.603 µM. The LC50 (CAKI-1) was greater than 100 µM, the TGI (CAKI-1; read-out: pTGI (converted)) was 3.89 µM and the GI50 (RXF 393) was 0.055 µM. For the same compound, the LC50 (RXF 393) was 1 µM, the TGI (RXF 393; read-out: pTGI (converted)) was 0.251 µM and the GI50 (SN12C) was 6.76 µM. The LC50 (SN12C) was 63.1 µM, the TGI (SN12C; read-out: pTGI (converted)) was 23.4 µM and the GI50 (TK-10) was 4.27 µM. It also gave an LC50 (TK-10) greater than 100 µM, a TGI (TK-10; read-out: pTGI (converted)) of 46.8 µM and a GI50 ([7]; UO-31) of 0.631 µM. It also gave an LC50 ([7]; UO-31) greater than 100 µM, a TGI ([7]; UO-31, read-out: pTGI (converted)) of 14.1 µM and a GI50 (DU-145) of 3.8 µM. It also gave an LC50 (50% lethal concentration) (DU-145) of 45.7 µM, a TGI (DU-145; read-out: pTGI (converted)) of 19.1 µM and a GI50 (MDA-MB-231) of 1.41 µM. The LC50 (MDA-MB-231) was 66.1 µM, the TGI (MDA-MB-231; read-out: pTGI (converted)) was 12.9 µM and the GI50 (BT-549) was 0.589 µM. It also gave a CC50 (BT-549; [8]) of 64.6 µM, a TGI (BT-549; read-out: pTGI (converted)) of 17.8 µM and a GI50 (MDA-MB-468) of 1.32 µM. It also gave an LC50 (MDA-MB-468) of 33.1 µM and a TGI (MDA-MB-468; read-out: pTGI (converted)) of 8.51 µM.
